Experimental data from ChEMBL document CHEMBL4261642, “Design, synthesis, and ex vivo evaluation of a selective inhibitor for retinaldehyde dehydrogenase enzymes” (Bioorg Med Chem, 2018).
Values belong to the molecule of their own block, whether it stands above or below them. Calls of active or inactive are those of the source. The calls are words filed in the database; no cut-off is given here.

Legend:
[1] = molecular target: T1, Retinal dehydrogenase 2 (Gallus gallus) (UniProt O93344); assay: Inhibition of RALDH2 in living intact choroid isolated from 4 day recovering chick eyes assessed as inhibition of ATRA synthesis at 1 uM after 24 hrs in presence of […]
T1 sequence (whole entry): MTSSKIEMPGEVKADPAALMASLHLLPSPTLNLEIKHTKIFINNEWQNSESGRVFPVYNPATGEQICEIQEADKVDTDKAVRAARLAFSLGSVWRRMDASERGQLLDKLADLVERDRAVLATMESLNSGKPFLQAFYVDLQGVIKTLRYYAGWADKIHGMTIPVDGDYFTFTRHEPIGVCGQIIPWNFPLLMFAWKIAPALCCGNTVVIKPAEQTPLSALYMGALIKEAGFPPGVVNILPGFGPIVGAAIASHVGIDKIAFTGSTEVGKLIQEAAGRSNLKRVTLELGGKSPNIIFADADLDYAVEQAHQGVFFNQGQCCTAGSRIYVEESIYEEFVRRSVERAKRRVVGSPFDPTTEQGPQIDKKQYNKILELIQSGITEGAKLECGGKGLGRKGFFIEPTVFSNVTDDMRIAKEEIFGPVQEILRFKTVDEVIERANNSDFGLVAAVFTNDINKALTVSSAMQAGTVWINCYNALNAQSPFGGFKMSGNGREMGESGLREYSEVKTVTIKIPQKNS

[2] = molecular target: T2, Retinal dehydrogenase 2 (Gallus gallus, UniProt O93344); assay: Inhibition of RALDH2 in living intact choroid isolated from 4 day recovering chick eyes assessed as inhibition of ATRA synthesis after 24 hrs in presence of […]
T2 sequence (O93344 whole entry): T1 sequence (whole entry)

[3] = molecular target: T1, Retinal dehydrogenase 2 (Gallus gallus); assay: Inhibition of RALDH2 in living intact choroid isolated from 4 day recovering chick eyes assessed as inhibition of ATRA synthesis at 0.1 uM after 24 hrs in presence of […]
[4] = molecular target: T1, Retinal dehydrogenase 2 (Gallus gallus); assay: Inhibition of RALDH2 in living intact choroid isolated from 4 day recovering chick eyes assessed as inhibition of ATRA synthesis at 10 uM after 24 hrs in presence of […]
[5] = molecular target: T1, Retinal dehydrogenase 2 (Gallus gallus); assay: Inhibition of RALDH2 in living intact choroid isolated from normal chick eyes assessed as inhibition of ATRA synthesis after 24 hrs in presence of retinaldehyde and NAD+
[6] = molecular target: T3, Aldehyde dehydrogenase, mitochondrial (Homo sapiens, UniProt P05091); assay: Inhibition of N-terminal His6-tagged recombinant human mitochondrial ALDH2 using propionaldehyde as substrate preincubated for 20 mins to 1 hr followed by substrate addition and measured for 5 mins in presence of NADH by spectrophotometric assay; details: read-out: IC50
T3 sequence (P05091 whole entry): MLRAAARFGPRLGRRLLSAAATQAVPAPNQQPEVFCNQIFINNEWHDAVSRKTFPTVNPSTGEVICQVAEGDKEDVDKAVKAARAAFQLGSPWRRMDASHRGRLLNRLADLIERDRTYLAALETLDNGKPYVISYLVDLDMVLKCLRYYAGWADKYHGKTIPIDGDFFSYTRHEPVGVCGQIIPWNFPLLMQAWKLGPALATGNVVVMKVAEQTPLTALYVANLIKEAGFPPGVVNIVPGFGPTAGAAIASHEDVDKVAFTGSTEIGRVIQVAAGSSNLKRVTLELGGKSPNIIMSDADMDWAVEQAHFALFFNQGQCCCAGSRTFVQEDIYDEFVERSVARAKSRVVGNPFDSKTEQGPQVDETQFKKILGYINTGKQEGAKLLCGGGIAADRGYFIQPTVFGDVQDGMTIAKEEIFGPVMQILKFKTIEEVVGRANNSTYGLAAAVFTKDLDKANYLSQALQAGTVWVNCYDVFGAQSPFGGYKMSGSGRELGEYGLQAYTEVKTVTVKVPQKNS

[7] = compound: CC1=C(/C=C/C(C)=C/C=C/C(C)=C/C(=O)C(Cl)Cl)C(C)(C)CCC1; assay: (§1) Inhibition of N-terminal His6-tagged recombinant chick RALDH1 expressed in Escherichia coli BL21(DE3) cells at 100 nM using RAL as substrate assessed as Km preincubated for 20 mins followed by substrate addition and measured after 30 mins in presence of NADH by fluorescence assay (reference value: 67.09 +/- 25.06 microM); details: Gallus gallus
[8] = compound: CC1=C(/C=C/C(C)=C/C=C/C(C)=C/C(=O)C(Cl)Cl)C(C)(C)CCC1; assay: as §1, with “500” for “100”; details: Gallus gallus
[9] = compound: CC1=C(/C=C/C(C)=C/C=C/C(C)=C/C(=O)C(Cl)Cl)C(C)(C)CCC1; assay: as §1, with “1000” for “100”; details: Gallus gallus
[10] = compound: CC1=C(/C=C/C(C)=C/C=C/C(C)=C/C(=O)C(Cl)Cl)C(C)(C)CCC1; assay: as §1, with “Vmax” for “Km”, “54.77” for “67.09”, “7.58 pmol/microM/min)” for “25.06 microM)”; details: Gallus gallus
[11] = compound: CC1=C(/C=C/C(C)=C/C=C/C(C)=C/C(=O)C(Cl)Cl)C(C)(C)CCC1; assay: as §1, with “500” for “100”, “Vmax” for “Km”, “54.77” for “67.09”, “7.58 pmol/microM/min)” for “25.06 microM)”; details: Gallus gallus
[12] = compound: CC1=C(/C=C/C(C)=C/C=C/C(C)=C/C(=O)C(Cl)Cl)C(C)(C)CCC1; assay: as §1, with “1000” for “100”, “Vmax” for “Km”, “54.77” for “67.09”, “7.58 pmol/microM/min)” for “25.06 microM)”; details: Gallus gallus
[13] = compound: CC1=C(/C=C/C(C)=C/C=C/C(C)=C/C(=O)C(Cl)Cl)C(C)(C)CCC1; assay: Inhibition of N-terminal His6-tagged recombinant chick RALDH2 expressed in Escherichia coli BL21(DE3) cells at 150 nM using RAL as substrate assessed as Vmax at enzyme concentrations of 183 to 365 nM measured after 30 mins in presence of NADH by fluorescence assay; details: Gallus gallus
In short: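 Chick RALDH2 at 46–365 nM pre-incubated 20 min with a fixed 150 nM inhibitor. NADH synthesis then started with 250 μM retinaldehyde and 4 mM NAD+, 30 min at 37°C, read fluorimetrically. Vmax plotted against enzyme concentration.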

[14] = compound: CC1=C(/C=C/C(C)=C/C=C/C(C)=C/C(=O)C(Cl)Cl)C(C)(C)CCC1; assay: as §1, with “RALDH2” for “RALDH1”, “50” for “100”, “82.12” for “67.09”, “28.41” for “25.06”; details: Gallus gallus
[15] = compound: CC1=C(/C=C/C(C)=C/C=C/C(C)=C/C(=O)C(Cl)Cl)C(C)(C)CCC1; assay: as §1, with “RALDH2” for “RALDH1”, “82.12” for “67.09”, “28.41” for “25.06”; details: Gallus gallus
[16] = compound: CC1=C(/C=C/C(C)=C/C=C/C(C)=C/C(=O)C(Cl)Cl)C(C)(C)CCC1; assay: as §1, with “RALDH2” for “RALDH1”, “150” for “100”, “82.12” for “67.09”, “28.41” for “25.06”; details: Gallus gallus
[17] = compound: CC1=C(/C=C/C(C)=C/C=C/C(C)=C/C(=O)C(Cl)Cl)C(C)(C)CCC1; assay: as §1, with “RALDH2” for “RALDH1”, “200” for “100”, “82.12” for “67.09”, “28.41” for “25.06”; details: Gallus gallus
[18] = compound: CC1=C(/C=C/C(C)=C/C=C/C(C)=C/C(=O)C(Cl)Cl)C(C)(C)CCC1; assay: as §1, with “RALDH2” for “RALDH1”, “250” for “100”, “82.12” for “67.09”, “28.41” for “25.06”; details: Gallus gallus
[19] = compound: CC1=C(/C=C/C(C)=C/C=C/C(C)=C/C(=O)C(Cl)Cl)C(C)(C)CCC1; assay: as §1, with “RALDH2” for “RALDH1”, “50” for “100”, “Vmax” for “Km”, “1665” for “67.09”, “239.28 pmol/microM/min)” for “25.06 microM)”; details: Gallus gallus
[20] = compound: CC1=C(/C=C/C(C)=C/C=C/C(C)=C/C(=O)C(Cl)Cl)C(C)(C)CCC1; assay: as §1, with “RALDH2” for “RALDH1”, “Vmax” for “Km”, “1665” for “67.09”, “239.28 pmol/microM/min)” for “25.06 microM)”; details: Gallus gallus
[21] = compound: CC1=C(/C=C/C(C)=C/C=C/C(C)=C/C(=O)C(Cl)Cl)C(C)(C)CCC1; assay: as §1, with “RALDH2” for “RALDH1”, “150” for “100”, “Vmax” for “Km”, “1665” for “67.09”, “239.28 pmol/microM/min)” for “25.06 microM)”; details: Gallus gallus
[22] = compound: CC1=C(/C=C/C(C)=C/C=C/C(C)=C/C(=O)C(Cl)Cl)C(C)(C)CCC1; assay: as §1, with “RALDH2” for “RALDH1”, “200” for “100”, “Vmax” for “Km”, “1665” for “67.09”, “239.28 pmol/microM/min)” for “25.06 microM)”; details: Gallus gallus
[23] = compound: CC1=C(/C=C/C(C)=C/C=C/C(C)=C/C(=O)C(Cl)Cl)C(C)(C)CCC1; assay: as §1, with “RALDH2” for “RALDH1”, “250” for “100”, “Vmax” for “Km”, “1665” for “67.09”, “239.28 pmol/microM/min)” for “25.06 microM)”; details: Gallus gallus

inhibition [1]: 51%
EC50 [2]: 44.5 nM
inhibition [3]: 40%
inhibition [4]: 76%
inhibition [5]: inactive
IC50 [6]: 229 nM
Molecule: O=C(NCCCCCCCCNC(=O)C(Cl)Cl)C(Cl)Cl

B1: Aldehyde dehydrogenase 1A1 (Gallus gallus), P27463 (protein)
chain: MKKQGSPSNPAPVLPALPEPLKDLKIKYTKIFINNEWHDSVSGKKFEVFNPANEEKICEVAEGDKADIDKAVKAARKAFELGSPWRTMDASERGRLLNKLADLVERDRLTLATMEAIDGGKLFSTAYLMDLGACIKTIRYCAGWADKIHGRTVPMDGNFFTFTRHEPVGVCGQIIPWNFPLVMFIWKIAPALCCGNTVVVKPAEQTPLSALYMGSLIKEAGFPPGVVNIVPGFGPTAGAAISHHMDIDKVSFTGSTEVGKLIKEAAGKTNLKRVTLELGGKSPNIIFADADLDEAAEFAHIGLFYHQGQCCIAGSRIFVEEPIYDEFVRRSIERAKKYTLGDPLLPGVQQGPQIDKEQFQKILDLIESGKKEGAKLECGGGPWGNKGYFIQPTVFSNVTDDMRIAKEEIFGPVQQIMKFKTIDEVIKRANNTTYGLAAAVFTKDIDKALTFASALQAGTVWVNCYSAFSAQCPFGGFKMSGNGRELGEYGLQEYTEVKTVTIKIPQKNS
Km [7]: 62.2 µM
Km [8]: 32.9 µM
Km [9]: 22.8 µM
Vmax [10]: 50.1 pmol/µM/min
Vmax [11]: 33.8 pmol/µM/min
Vmax [12]: 25.7 pmol/µM/min

B2: Retinal dehydrogenase 2 (Gallus gallus), O93344 (protein)
chain: T1 sequence (whole entry)
Vmax [13]: 0.5 to 3.01 µM/min
Km [14]: 80.7 µM
Km [15]: 47.2 µM
Km [16]: 22.7 µM
Km [17]: 18.3 µM
Km [18]: 14.9 µM
Vmax [19]: 1560 pmol/µM/min
Vmax [20]: 1150 pmol/µM/min
Vmax [21]: 867 pmol/µM/min
Vmax [22]: 666 pmol/µM/min
Vmax [23]: 503 pmol/µM/min
